Source: ChEMBL document CHEMBL1208737, “Synthesis and in vitro evaluation of N-alkyl-3-hydroxy-3-(2-imino-3-methyl-5-oxoimidazolidin-4-yl)indolin-2-one analogs as potential anticancer agents” (2010)

Assays:
Format in all cases: functional
CCRF-CEM = experiment: Growth inhibition of human CCRF-CEM cells by sulforhodamine B assay
Method in brief: (§1)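 Five-dose response testing across a 57-line human tumour panel (leukemia, non-small cell lung, colon, CNS, melanoma, ovarian, renal, prostate, breast), done after a single-dose primary screen run per the NCI method. Effect plotted against log10 molar drug concentration for each cell line. GI50 is the concentration giving a 50% reduction in net protein increase versus control cells.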

HL-60(TB) = experiment: Growth inhibition of human HL-60(TB) cells by sulforhodamine B assay; method in brief: as §1
K562 = experiment: Growth inhibition of human K562 cells by sulforhodamine B assay; method in brief: as §1
MOLT-4 = experiment: Growth inhibition of human MOLT4 cells by sulforhodamine B assay; method in brief: as §1
[1] = Growth inhibition of human […] cells by sulforhodamine B assay; method in brief: as §1
A549 = experiment: Growth inhibition of human A549 cells by sulforhodamine B assay
Method in brief: (§2)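 Five-dose response testing across the 57-line human tumour panel. Growth effect was plotted against log10 drug concentration for each cell line. GI50 is the molar concentration giving a 50% reduction in net protein increase relative to untreated control cells. TGI (total growth inhibition) and LC50 (concentration lethal to 50% of cells) were read from the same curves.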

EKVX = experiment: Growth inhibition of human EKVX cells by sulforhodamine B assay; method in brief: as §1
HOP-62 = experiment: Growth inhibition of human HOP62 cells by sulforhodamine B assay; method in brief: as §1
NCI-H226 = experiment: Growth inhibition of human NCI-H226 cells by sulforhodamine B assay; method in brief: as §1
NCI-H23 = experiment: Growth inhibition of human NCI-H23 cells by sulforhodamine B assay; method in brief: as §1
NCI-H322M = experiment: Growth inhibition of human NCI-H322M cells by sulforhodamine B assay; method in brief: as §1
NCI-H460 = experiment: Growth inhibition of human NCI-H460 cells by sulforhodamine B assay; method in brief: as §1
NCI-H522 = experiment: Growth inhibition of human NCI-H522 cells by sulforhodamine B assay; method in brief: as §1
COLO 205 = experiment: Growth inhibition of human COLO205 cells by sulforhodamine B assay; method in brief: as §1
HCC 2998 = experiment: Growth inhibition of human HCC2998 cells by sulforhodamine B assay; method in brief: as §1
HCT-116 = experiment: Growth inhibition of human HCT116 cells by sulforhodamine B assay; method in brief: as §1
HCT-15 = experiment: Growth inhibition of human HCT15 cells by sulforhodamine B assay; method in brief: as §1
HT-29 = experiment: Growth inhibition of human HT-29 cells by sulforhodamine B assay; method in brief: as §1
KM12 = experiment: Growth inhibition of human KM12 cells by sulforhodamine B assay; method in brief: as §1
SW-620 = experiment: Growth inhibition of human SW620 cells by sulforhodamine B assay; method in brief: as §1
SF-268 = experiment: Growth inhibition of human SF268 cells by sulforhodamine B assay; method in brief: as §1
SF-295 = experiment: Growth inhibition of human SF295 cells by sulforhodamine B assay; method in brief: as §1
SF-539 = experiment: Growth inhibition of human SF539 cells by sulforhodamine B assay; method in brief: as §1
SNB-19 = experiment: Growth inhibition of human SNB19 cells by sulforhodamine B assay; method in brief: as §1
SNB-75 = experiment: Growth inhibition of human SNB75 cells by sulforhodamine B assay; method in brief: as §1
LOX IMVI = experiment: Growth inhibition of human LOXIMVI cells by sulforhodamine B assay; method in brief: as §2
Malme-3M = experiment: Growth inhibition of human MALME-3M cells by sulforhodamine B assay; method in brief: as §1
M14 = experiment: Growth inhibition of human M14 cells by sulforhodamine B assay; method in brief: as §1
MDA-MB-435 = experiment: Growth inhibition of human MDA-MB-435 cells by sulforhodamine B assay; method in brief: as §1
SK-MEL-2 = experiment: Growth inhibition of human SK-MEL-2 cells by sulforhodamine B assay; method in brief: as §1
SK-MEL-28 = experiment: Growth inhibition of human SK-MEL-28 cells by sulforhodamine B assay; method in brief: as §1
SK-MEL-5 = experiment: Growth inhibition of human SK-MEL-5 cells by sulforhodamine B assay; method in brief: as §1
UACC-257 = experiment: Growth inhibition of human UACC257 cells by sulforhodamine B assay
Method in brief: (§3)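 Part of a 57-line human tumour cell panel run at five doses. Growth effect was plotted against log10 molar drug concentration for each cell line. GI50 is the concentration giving a 50% reduction in net protein increase relative to untreated control cells, read from the dose-response curve.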

UACC-62 = experiment: Growth inhibition of human UACC62 cells by sulforhodamine B assay; method in brief: as §3
IGROV-1 = experiment: Growth inhibition of human IGROV1 cells by sulforhodamine B assay; method in brief: as §1
OVCAR-3 = experiment: Growth inhibition of human OVCAR-3 cells by sulforhodamine B assay; method in brief: as §1
OVCAR-4 = experiment: Growth inhibition of human OVCAR4 cells by sulforhodamine B assay; method in brief: as §1
OVCAR-5 = experiment: Growth inhibition of human OVCAR5 cells by sulforhodamine B assay; method in brief: as §1
OVCAR-8 = experiment: Growth inhibition of human OVCAR8 cells by sulforhodamine B assay; method in brief: as §1
NCI/ADR-RES = experiment: Growth inhibition of human NCI/ADR-RES cells by sulforhodamine B assay; method in brief: as §1
SK-OV-3 = experiment: Growth inhibition of human SKOV3 cells by sulforhodamine B assay; method in brief: as §1
786-0 = experiment: Growth inhibition of human 786-0 cells by sulforhodamine B assay; method in brief: as §1
A498 = experiment: Growth inhibition of human A498 cells by sulforhodamine B assay; method in brief: as §1
ACHN = experiment: Growth inhibition of human ACHN cells by sulforhodamine B assay; method in brief: as §1
CAKI-1 = experiment: Growth inhibition of human Caki1 cells by sulforhodamine B assay; method in brief: as §1
RXF 393 = experiment: Growth inhibition of human RXF393 cells by sulforhodamine B assay; method in brief: as §1
SN12C = experiment: Growth inhibition of human SN12C cells by sulforhodamine B assay; method in brief: as §1
TK-10 = experiment: Growth inhibition of human TK10 cells by sulforhodamine B assay; method in brief: as §3
UO-31 = experiment: Growth inhibition of human UO31 cells by sulforhodamine B assay; method in brief: as §3
PC-3 = experiment: Growth inhibition of human PC3 cells by sulforhodamine B assay; method in brief: as §1
DU-145 = experiment: Growth inhibition of human DU145 cells by sulforhodamine B assay; method in brief: as §1
MCF7 = experiment: Growth inhibition of human MCF7 cells by sulforhodamine B assay; method in brief: as §1
MDA-MB-231 = experiment: Growth inhibition of human MDA-MB-231 cells by sulforhodamine B assay; method in brief: as §1
[2] = Growth inhibition of human Hs 578T cells by sulforhodamine B assay; method in brief: as §1
BT-549 = experiment: Growth inhibition of human BT549 cells by sulforhodamine B assay; method in brief: as §1
T47D = experiment: Growth inhibition of human T47D cells by sulforhodamine B assay; method in brief: as §3
MDA-MB-468 = experiment: Growth inhibition of human MDA-MB-468 cells by sulforhodamine B assay; method in brief: as §1
[3] = read-out: LC50 (the source's name)

COc1ccc(CN2C(=O)C(O)(C3C(=O)NC(=N)N3C)c3cc(Cl)ccc32)cc1 (stereo unspecified)
GI50 (CCRF-CEM): 2.06 µM | CC50 (CCRF-CEM; [3]): > 100 µM | GI50 (HL-60(TB)): 3.22 µM | LC50 (HL-60(TB)): > 100 µM | GI50 (K562): 5.04 µM | CC50 (K562; [3]): > 100 µM | GI50 (MOLT-4): 2.94 µM | CC50 (MOLT-4; [3]): > 100 µM | GI50 [1]: 2.62 µM | CC50 [1, 3]: > 100 µM | GI50 (A549): 0.19 µM | LC50 (A549): 10.9 µM | TGI (A549): 1.96 µM | GI50 (EKVX): 28.5 µM | LC50 (EKVX): > 100 µM | GI50 (HOP-62): 5.12 µM | CC50 (HOP-62; [3]): > 100 µM | GI50 (NCI-H226): 26.8 µM | CC50 (NCI-H226; [3]): > 100 µM | GI50 (NCI-H23): 4.74 µM | LC50 (NCI-H23): > 100 µM | GI50 (NCI-H322M): 14.3 µM | CC50 (NCI-H322M; [3]): > 100 µM | GI50 (NCI-H460): 26.8 µM | LC50 (NCI-H460): > 100 µM | GI50 (NCI-H522): 1.86 µM | LC50 (concentration killing 50% of cells) (NCI-H522): 20.5 µM | GI50 (COLO 205): 14.3 µM | CC50 (COLO 205; [3]): > 100 µM | GI50 (HCC 2998): 18.7 µM | LC50 (HCC 2998): 73.9 µM | GI50 (HCT-116): 3 µM | LC50 (HCT-116): 34.5 µM | GI50 (HCT-15): 12.6 µM | LC50 (concentration killing 50% of starting cells) (HCT-15): > 100 µM | GI50 (HT-29): 1.38 µM | LC50 (HT-29): 44.1 µM | GI50 (KM12): 2.05 µM | CC50 (KM12; [3]): 30 µM | GI50 (SW-620): 2.59 µM | CC50 (SW-620; [3]): 49.6 µM | GI50 (SF-268): 3.31 µM | CC50 (SF-268; [3]): 64.9 µM | GI50 (SF-295): 3.71 µM | CC50 (SF-295; [3]): > 100 µM | GI50 (SF-539): 3.12 µM | CC50 (SF-539; [3]): 79.1 µM | GI50 (SNB-19): 17.2 µM | CC50 (SNB-19; [3]): > 100 µM | GI50 (SNB-75): 3.39 µM | CC50 (SNB-75; [3]): > 100 µM | GI50 (LOX IMVI): 0.75 µM | TGI (LOX IMVI): 11.8 µM | CC50 (LOX IMVI; [3]): 60 µM | GI50 (Malme-3M): 29.6 µM | CC50 (Malme-3M; [3]): > 100 µM | GI50 (M14): 3.59 µM | LC50 (M14): 61.4 µM | GI50 (MDA-MB-435): 6.12 µM | CC50 (MDA-MB-435; [3]): 93.1 µM | GI50 (SK-MEL-2): 10.4 µM | CC50 (SK-MEL-2; [3]): 96 µM | GI50 (SK-MEL-28): 50.3 µM | CC50 (SK-MEL-28; [3]): > 100 µM | GI50 (SK-MEL-5): 22.6 µM | CC50 (SK-MEL-5; [3]): > 100 µM | GI50 (UACC-257): 1.43 µM | LC50 (UACC-257): 19.4 µM | GI50 (UACC-62): 23.4 µM | CC50 (UACC-62; [3]): > 100 µM | GI50 (IGROV-1): 2.59 µM | CC50 (IGROV-1; [3]): > 100 µM | GI50 (OVCAR-3): 2.08 µM | CC50 (OVCAR-3; [3]): 11.5 µM | GI50 (OVCAR-4): 5.52 µM | CC50 (OVCAR-4; [3]): > 100 µM | GI50 (OVCAR-5): 34.9 µM | CC50 (OVCAR-5; [3]): > 100 µM | GI50 (OVCAR-8): 1.35 µM | CC50 (OVCAR-8; [3]): 17.2 µM | GI50 (NCI/ADR-RES): 1.88 µM | CC50 (NCI/ADR-RES; [3]): 36.5 µM | GI50 (SK-OV-3): 30.1 µM | CC50 (SK-OV-3; [3]): > 100 µM | GI50 (786-0): 3.44 µM | CC50 (786-0; [3]): 43 µM | GI50 (A498): 34.5 µM | CC50 (A498; [3]): > 100 µM | GI50 (ACHN): 20.4 µM | CC50 (ACHN; [3]): > 100 µM | GI50 (CAKI-1): 1.98 µM | CC50 (CAKI-1; [3]): > 100 µM | GI50 (RXF 393): 6.29 µM | CC50 (RXF 393; [3]): > 100 µM | GI50 (SN12C): 5.94 µM | CC50 (SN12C; [3]): > 100 µM | GI50 (TK-10): 4.11 µM | CC50 (TK-10; [3]): > 100 µM | GI50 (UO-31): 4.15 µM | CC50 (UO-31; [3]): > 100 µM | GI50 (PC-3): 4.27 µM | CC50 (PC-3; [3]): > 100 µM | GI50 (DU-145): 3.76 µM | CC50 (DU-145; [3]): 74.6 µM | GI50 (MCF7): 3.22 µM | LC50 (concentration killing 50% of starting cells) (MCF7): > 100 µM | GI50 (MDA-MB-231): 8.55 µM | CC50 (MDA-MB-231; [3]): > 100 µM | GI50 [2]: 2.04 µM | CC50 [2, 3]: > 100 µM | GI50 (BT-549): 2.98 µM | LC50 (BT-549): 54.9 µM | GI50 (T47D): 13.5 µM | LC50 (T47D): > 100 µM | GI50 (MDA-MB-468): 2.29 µM | LC50 (concentration causing 50% net cell kill) (MDA-MB-468): > 100 µM
